According to ChEMBL document CHEMBL1142515, “Synthesis and evaluation of structurally constrained quinazolinone derivatives as potent and selective histamine H3 receptor inverse agonists” (J Med Chem, 2008):

Tests used:
[1] = Drug level in Sprague-Dawley rat cerebrospinal fluid at 10 mg/kg, po after 2 hrs; assay type: ADME, organism-based; set-up: dose 10 mg/kg, route oral; conditions: read-out: Drug uptake
Method in brief: (§1)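 Male SD rats dosed orally at 10 mg/kg. Plasma, brain and CSF concentrations determined 2 h after dosing. Brain/plasma ratio taken from these levels. Mean of n = 3 animals.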

[2] = Cmax in Sprague-Dawley rat at 1 mg/kg, iv and 3 mg/kg, po; assay type: ADME, organism-based; conditions: in vivo
Method in brief: (§2)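 Male SD rats, male Beagle dogs, male rhesus monkeys given single doses iv (PEG400/EtOH/H2O 50/10/40) or po by gavage (0.5% methylcellulose suspension). Rats 1 mg/kg iv and 3 mg/kg po; dogs and monkeys 0.3 mg/kg iv and 1 mg/kg po. Plasma sampled at multiple times up to 24 h, deproteinized with ethanol plus internal standard. Mean of n = 3 animals/dose.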

[3] = Oral bioavailability in Sprague-Dawley rat at 3 mg/kg; assay type: ADME, organism-based; conditions: in vivo; method in brief: as §2
[4] = Cmax in rhesus monkey at 0.3 mg/kg, iv and 1 mg/kg, po; assay type: ADME, organism-based, Macaca mulatta; conditions: in vivo; method in brief: as §2
[5] = Ex vivo drug level in mdr1a (-/-) deficient CF1 mouse plasma at 1 mg/kg, po after 2 hrs; assay type: ADME, organism-based; set-up: dose 1 mg/kg, route oral; conditions: read-out: Drug uptake
Method in brief: (§3)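 Female mdr1a (+/+) and mdr1a (−/−) CF-1 mice dosed by oral gavage. Terminal blood and whole brain collected 2 h later. Brain homogenized by ultrasonication in 4 volumes water. Plasma and brain deproteinized with ethanol plus internal standard, then measured by LC-MS/MS (positive ESI, MRM). Mean ± SE, n = 3. Brain/plasma ratios calculated from mean values.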

Mus musculus [6] = experiment: Ex vivo receptor occupancy of histamine H3 receptor expressed in po dosed MDR1a deficient CF1 mouse plasma assessed by brain occupancy/brain to plasma ratio after 2 hrs; assay type: functional
Method in brief: (§4)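 Female wild-type and mdr1a (−/−) CF-1 mice given vehicle or compound po (0.1–3 mg/kg) and decapitated at 2 h. Coronal striatal sections (20 μm) incubated 10 min at room temperature with 400 pM tritiated quinazolinone H3 inverse agonist radioligand in sodium phosphate buffer. Nonspecific binding defined with 10 μM R-α-methylhistamine. Sections imaged 6 h by beta-Imager. Brain Occ90 obtained from occupancy versus brain concentration. Plasma Occ90 = brain Occ90/brain-to-plasma ratio.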

[7] = Plasma clearance in Sprague-Dawley rat at 1 mg/kg, iv; assay type: ADME, organism-based; set-up: dose 1 mg/kg, route intravenous; method in brief: as §2
[8] = AUC (0 to infinity) in rhesus monkey at 1 mg/kg, po; assay type: ADME, organism-based, Macaca mulatta, Plasma; set-up: time infinity, dose 1 mg/kg, route oral; conditions: plasma; method in brief: as §2
Brain [9] = experiment: Ex vivo drug level in wild type mdr1a (+/+) CF1 mouse brain at 1 mg/kg, po after 2 hrs; assay type: ADME, organism-based; set-up: dose 1 mg/kg, route oral; method in brief: as §3
[10] = Oral bioavailability in rhesus monkey at 1 mg/kg; assay type: ADME, organism-based, Macaca mulatta; conditions: in vivo; method in brief: as §2
[11] = Ratio of drug level brain to plasma in mdr1a (-/-) deficient CF1 mouse at 1 mg/kg, po after 2 hrs; assay type: ADME, organism-based; set-up: dose 1 mg/kg, route oral; conditions: read-out: BPR; method in brief: as §3
Histamine H2 receptor = Histamine H2 receptor (Homo sapiens, UniProt P25021); experiment: Inhibition of human histamine H2 receptor
Sequence of Histamine H2 receptor (P25021 whole entry): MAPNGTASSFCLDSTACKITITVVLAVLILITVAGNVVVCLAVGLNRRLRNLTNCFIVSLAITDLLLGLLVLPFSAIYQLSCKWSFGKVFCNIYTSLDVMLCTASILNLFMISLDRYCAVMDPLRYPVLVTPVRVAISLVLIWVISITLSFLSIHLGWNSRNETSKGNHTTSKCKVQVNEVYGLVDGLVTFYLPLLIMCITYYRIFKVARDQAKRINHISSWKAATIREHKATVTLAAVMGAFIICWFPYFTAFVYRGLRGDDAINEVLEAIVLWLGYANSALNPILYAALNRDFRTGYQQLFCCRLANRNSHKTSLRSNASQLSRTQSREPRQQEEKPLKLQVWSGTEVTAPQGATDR

[12] = Ratio of drug level in brain to plasma in Sprague-Dawley rat at 10 mg/kg, po after 2 hrs; assay type: ADME, organism-based; set-up: dose 10 mg/kg, route oral; conditions: read-out: BPR; method in brief: as §1
[13] = Plasma clearance in rhesus monkey at 0.3 mg/kg, iv; assay type: ADME, organism-based, Macaca mulatta; set-up: dose 0.3 mg/kg, route intravenous; method in brief: as §2
[14] = Plasma concentration in Sprague-Dawley rat at 10 mg/kg, po after 2 hrs; assay type: ADME, organism-based; set-up: dose 10 mg/kg, route oral; method in brief: as §1
Rattus norvegicus [15] = experiment: Ex vivo receptor occupancy of histamine H3 receptor in Sprague-Dawley rat assessed as drug level in brain at 1 mg/kg, po after 2 hrs; assay type: functional
Method in brief: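 Male SD rats given vehicle or 1 mg/kg compound by oral gavage and decapitated at 2 h. Striatal sections (20 μm) incubated 10 min at room temperature with 400 pM tritiated H3 inverse agonist radioligand in sodium phosphate buffer. Nonspecific binding defined with 10 μM R-α-methylhistamine. Beta-Imager exposure 6 h. Drug levels measured by LC-MS/MS.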

[16] = Ratio of drug level brain to plasma in wild type mdr1a (+/+) CF1 mouse at 1 mg/kg, po after 2 hrs; assay type: ADME, organism-based; set-up: dose 1 mg/kg, route oral; conditions: read-out: BPR; method in brief: as §3
Mus musculus [17] = experiment: Ex vivo receptor occupancy of histamine H3 receptor expressed in po dosed wild type CF1 mouse plasma assessed by brain occupancy/brain to plasma ratio after 2 hrs; assay type: functional; method in brief: as §4
Mus musculus [18] = experiment: Toxicity against in ICR mouse assessed as gross behavior activity at 100 mg/kg; assay type: organism-based; set-up: dose 100 mg/kg; conditions: in vivo
Method in brief: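 Mice dosed orally at 100 mg/kg. Scored for psychomotor and motor activity, muscle tone, CNS excitation, autonomic responses and reflexes.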

Brain [19] = experiment: Ex vivo drug level in mdr1a deficient CF1 mouse brain at 1 mg/kg, po after 2 hrs; assay type: ADME, organism-based; set-up: dose 1 mg/kg, route oral; method in brief: as §3
Rattus norvegicus [20] = experiment: Increase in tele-methylhistamine level in po dosed Sprague-Dawley rat brain after 2 hrs relative to control; assay type: functional, organism-based
Method in brief: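 Male SD rats given vehicle (0.5% methylcellulose) or compound po at 1, 3, 10 mg/kg, co-dosed with pargyline ip. Decapitated at 2 h and brains homogenized. tele-Methylhistamine measured by HPLC with fluorometry after solid-phase extraction. Mean ± SE from five experiments. Compared with vehicle by ANOVA with Dunnett's test.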

Canis familiaris = experiment: Toxicity against in anesthetized Beagle dog assessed as cardiovascular effects; assay type: organism-based, Canis lupus familiaris; conditions: in vivo
Method in brief: (§5)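 Anesthetized, ventilated dogs given 3 mg/kg iv and monitored for cardiovascular effects.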

Histamine H4 receptor = Histamine H4 receptor (Homo sapiens, UniProt Q9H3N8); experiment: Inhibition of human histamine H4 receptor
Sequence of Histamine H4 receptor (Q9H3N8 whole entry): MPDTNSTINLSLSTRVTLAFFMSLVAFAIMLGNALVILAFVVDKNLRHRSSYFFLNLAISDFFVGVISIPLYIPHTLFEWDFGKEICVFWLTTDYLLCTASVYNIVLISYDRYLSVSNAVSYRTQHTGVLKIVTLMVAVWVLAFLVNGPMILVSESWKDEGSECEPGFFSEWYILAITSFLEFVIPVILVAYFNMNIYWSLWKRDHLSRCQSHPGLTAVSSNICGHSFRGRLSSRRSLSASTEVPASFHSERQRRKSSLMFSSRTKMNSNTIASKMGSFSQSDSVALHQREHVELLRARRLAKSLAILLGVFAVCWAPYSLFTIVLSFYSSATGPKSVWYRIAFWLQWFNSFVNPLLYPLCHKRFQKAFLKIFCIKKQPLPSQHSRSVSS

[21] = Plasma clearance in Beagle dog at 0.3 mg/kg, iv; assay type: ADME, organism-based, Canis lupus familiaris; set-up: dose 0.3 mg/kg, route intravenous; method in brief: as §2
[22] = AUC (0 to infinity) in Beagle dog at 1 mg/kg, po; assay type: ADME, organism-based, Canis lupus familiaris, Plasma; set-up: time infinity, dose 1 mg/kg, route oral; conditions: Beagle, plasma; method in brief: as §2
[23] = molecular target: Voltage-gated inwardly rectifying potassium channel KCNH2 (Homo sapiens, UniProt Q12809); experiment: Antagonist activity at human ERG in HEK293 cells assessed as inhibition of [35S]N-[(4R)-1'-[(2R)-6-cyano-1,2,3,4-tetrahydro-2-naphthalenyl]-3,4-dihydro-4-hydroxyspiro[2H-1-benzopyran-2,4'-piperidin]-6-yl]methanesulfonamide binding
Sequence of Voltage-gated inwardly rectifying potassium channel KCNH2 (Q12809 whole entry): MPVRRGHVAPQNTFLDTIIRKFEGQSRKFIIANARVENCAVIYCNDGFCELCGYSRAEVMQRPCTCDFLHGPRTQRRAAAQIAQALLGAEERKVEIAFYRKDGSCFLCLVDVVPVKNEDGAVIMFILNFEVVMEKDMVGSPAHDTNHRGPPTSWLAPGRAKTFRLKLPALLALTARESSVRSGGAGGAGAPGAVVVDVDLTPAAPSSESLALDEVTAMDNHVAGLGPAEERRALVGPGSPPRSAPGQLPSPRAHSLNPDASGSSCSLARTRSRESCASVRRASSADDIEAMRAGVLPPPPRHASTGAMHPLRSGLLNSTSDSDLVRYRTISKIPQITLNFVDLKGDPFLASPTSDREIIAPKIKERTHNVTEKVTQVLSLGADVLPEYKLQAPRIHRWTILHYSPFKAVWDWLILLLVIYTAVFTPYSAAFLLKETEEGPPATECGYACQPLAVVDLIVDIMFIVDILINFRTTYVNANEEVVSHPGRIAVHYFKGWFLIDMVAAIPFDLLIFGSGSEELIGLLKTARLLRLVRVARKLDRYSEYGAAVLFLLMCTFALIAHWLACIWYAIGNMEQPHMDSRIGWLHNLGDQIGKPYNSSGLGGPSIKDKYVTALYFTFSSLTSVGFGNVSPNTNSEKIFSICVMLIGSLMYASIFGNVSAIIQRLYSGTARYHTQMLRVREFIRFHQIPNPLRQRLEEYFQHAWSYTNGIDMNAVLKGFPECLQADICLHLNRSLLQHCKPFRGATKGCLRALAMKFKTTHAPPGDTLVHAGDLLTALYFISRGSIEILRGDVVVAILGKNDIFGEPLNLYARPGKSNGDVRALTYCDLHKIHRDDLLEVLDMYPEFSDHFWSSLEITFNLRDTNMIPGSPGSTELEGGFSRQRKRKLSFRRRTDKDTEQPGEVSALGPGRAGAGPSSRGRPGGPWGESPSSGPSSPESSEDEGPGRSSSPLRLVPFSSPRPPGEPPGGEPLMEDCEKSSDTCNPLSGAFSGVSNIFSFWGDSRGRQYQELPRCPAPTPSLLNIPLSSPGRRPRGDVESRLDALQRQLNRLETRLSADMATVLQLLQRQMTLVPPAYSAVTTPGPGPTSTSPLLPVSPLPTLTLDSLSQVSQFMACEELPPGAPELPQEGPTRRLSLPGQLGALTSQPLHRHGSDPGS

Mus musculus [24] = experiment: Ex vivo receptor occupancy of histamine H3 receptor expressed in wild type po dosed CF1 mouse brain after 2 hrs; assay type: functional; method in brief: as §4
Histamine H1 receptor = Histamine H1 receptor (Homo sapiens, UniProt P35367); experiment: Inhibition of human histamine H1 receptor
Sequence of Histamine H1 receptor (P35367 whole entry): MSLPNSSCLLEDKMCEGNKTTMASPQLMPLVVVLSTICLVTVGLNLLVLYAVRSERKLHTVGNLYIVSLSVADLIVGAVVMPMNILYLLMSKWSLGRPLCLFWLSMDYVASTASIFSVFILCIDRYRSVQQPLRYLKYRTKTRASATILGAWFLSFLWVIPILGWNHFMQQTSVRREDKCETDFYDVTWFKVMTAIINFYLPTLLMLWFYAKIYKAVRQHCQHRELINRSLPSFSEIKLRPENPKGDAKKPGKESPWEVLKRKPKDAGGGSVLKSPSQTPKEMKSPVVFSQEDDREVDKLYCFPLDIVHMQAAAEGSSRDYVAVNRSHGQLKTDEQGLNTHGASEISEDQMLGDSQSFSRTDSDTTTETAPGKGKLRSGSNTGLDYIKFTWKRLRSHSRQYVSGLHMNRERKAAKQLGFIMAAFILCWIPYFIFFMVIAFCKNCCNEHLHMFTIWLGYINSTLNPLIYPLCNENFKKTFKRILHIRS

[25] = Ratio of drug level in cerebrospinal fluid to brain in Sprague-Dawley rat at 10 mg/kg, po after 2 hrs; assay type: ADME, organism-based, CSF/Brain; set-up: dose 10 mg/kg, route oral; conditions: in vivo
Brain [26] = experiment: Drug level in Sprague-Dawley rat brain at 10 mg/kg, po after 2 hrs; assay type: ADME, organism-based; set-up: dose 10 mg/kg, route oral; conditions: in vivo; method in brief: as §1
LLC-PK1 [27] = experiment: Ratio of permeability from apical to basolateral side over basolateral to apical side in pig LLC-PK1 cells expressing human MDR1; assay type: ADME, cell-based, Sus scrofa
LLC-PK1 [28] = experiment: Ratio of permeability from apical to basolateral side over basolateral to apical side in pig LLC-PK1 cells expressing mouse MDR1a; assay type: ADME, cell-based, Sus scrofa
Histamine H3 receptor [29] = molecular target: Histamine H3 receptor (Rattus norvegicus, UniProt Q9QYN8); experiment: Displacement of [3H]N-alpha-methylhistamine from rat recombinant histamine H3 receptor expressed in HEK293 cells; assay type: cell-based
Sequence of Histamine H3 receptor (Rattus norvegicus, UniProt Q9QYN8) (Q9QYN8 whole entry): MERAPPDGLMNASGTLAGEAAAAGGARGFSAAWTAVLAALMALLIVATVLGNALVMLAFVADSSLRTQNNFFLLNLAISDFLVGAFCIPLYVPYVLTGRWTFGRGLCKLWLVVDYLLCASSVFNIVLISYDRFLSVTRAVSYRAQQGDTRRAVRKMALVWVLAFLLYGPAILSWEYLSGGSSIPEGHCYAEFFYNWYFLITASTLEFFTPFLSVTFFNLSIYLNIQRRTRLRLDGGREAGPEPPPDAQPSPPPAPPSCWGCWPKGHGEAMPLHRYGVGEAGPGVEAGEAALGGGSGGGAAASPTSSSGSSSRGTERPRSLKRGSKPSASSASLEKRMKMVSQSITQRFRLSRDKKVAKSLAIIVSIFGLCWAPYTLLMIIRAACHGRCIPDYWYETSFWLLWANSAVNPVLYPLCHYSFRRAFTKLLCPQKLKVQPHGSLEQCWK

[30] = AUC (0 to infinity) in Sprague-Dawley rat at 3 mg/kg, po; assay type: ADME, organism-based; set-up: time infinity, dose 3 mg/kg, route oral; conditions: plasma; method in brief: as §2
[31] = Ex vivo drug level wild type mdr1a (+/+) CF1 mouse plasma at 1 mg/kg, po after 2 hrs; assay type: ADME, organism-based; set-up: dose 1 mg/kg, route oral; conditions: read-out: Drug uptake; method in brief: as §3
[32] = Oral bioavailability in Beagle dog at 1 mg/kg; assay type: ADME, organism-based, Canis lupus familiaris; conditions: Beagle, in vivo; method in brief: as §2
[33] = Cmax in Beagle dog at 0.3 mg/kg, iv and 1 mg/kg, po; assay type: ADME, organism-based, Canis lupus familiaris; conditions: in vivo; method in brief: as §2
Histamine H3 receptor [34] = molecular target: T1, Histamine H3 receptor (Homo sapiens, UniProt Q9Y5N1); experiment: Antagonist activity at human cloned histamine H3 receptor expressed in CHO-K1 cells assessed as inhibition of R-alpha-methylhistamine-induced [35S]GTPgammaS binding; assay type: functional, cell-based
T1 sequence (Q9Y5N1 whole entry): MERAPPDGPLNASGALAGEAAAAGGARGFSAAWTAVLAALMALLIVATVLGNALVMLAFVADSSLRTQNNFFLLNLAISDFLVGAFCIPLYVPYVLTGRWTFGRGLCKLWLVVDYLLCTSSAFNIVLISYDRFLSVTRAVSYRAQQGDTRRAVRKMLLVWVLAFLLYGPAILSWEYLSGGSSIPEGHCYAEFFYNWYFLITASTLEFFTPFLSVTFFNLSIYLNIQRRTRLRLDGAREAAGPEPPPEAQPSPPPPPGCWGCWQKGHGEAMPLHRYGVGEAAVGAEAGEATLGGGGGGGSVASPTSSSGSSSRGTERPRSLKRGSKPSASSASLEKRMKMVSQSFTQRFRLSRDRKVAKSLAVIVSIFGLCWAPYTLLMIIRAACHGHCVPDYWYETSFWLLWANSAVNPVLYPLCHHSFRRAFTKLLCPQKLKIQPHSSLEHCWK

Histamine H3 receptor [35] = molecular target: Histamine H3 receptor (Mus musculus, UniProt P58406); experiment: Displacement of [3H]N-alpha-methylhistamine from mouse recombinant histamine H3 receptor
Sequence of Histamine H3 receptor (Mus musculus, UniProt P58406) (P58406 whole entry): as the sequence (Q9QYN8 whole entry) above, with T15A, A286T, A290G, R387H, I389V counted along it

Histamine H3 receptor [36] = molecular target: T1, Histamine H3 receptor; experiment: Displacement of [3H]N-alpha-methylhistamine from human recombinant histamine H3 receptor expressed in CHO-K1 cells; assay type: cell-based
[37] = Cmax in anesthetized Beagle dog at 3 mg/kg, iv; assay type: ADME, organism-based, Canis lupus familiaris; set-up: dose 3 mg/kg, route intravenous; conditions: in vivo; method in brief: as §5

Cc1nc2cccc(C(F)(F)F)c2c(=O)n1-c1ccc(OC2CCN(C3CCC3)CC2)cc1
concentration at 2 h [1]: 110 nM
Cmax [2]: 420 nM
bioavailability [3]: 33%
Cmax [4]: 50 nM
concentration at 2 h [5]: 10 nM
Occ90 (Mus musculus [6]): 11 nM
clearance [7]: 24 mL/min/kg
AUC(0-inf) [8]: 0.15 µM·h
Drug uptake (Brain [9]): 0.031 nmol/g
bioavailability [10]: 11%
Kp at 2 h [11]: 13
IC50 (Histamine H2 receptor): > 10000 nM
Kp at 2 h [12]: 3.3
clearance [13]: 26 mL/min/kg
concentration at 2 h [14]: 700 nM
Activity (Rattus norvegicus [15]): >90%
Kp at 2 h [16]: 2.6
Occ90 (Mus musculus [17]): 58 nM
Activity (Mus musculus [18]): Non-toxic
Drug uptake (Brain [19]): 0.137 nmol/g
Activity (Rattus norvegicus [20]): Dose-dependent effect
Activity (Canis familiaris): Non-toxic
IC50 (Histamine H4 receptor): > 10000 nM
clearance [21]: 13 mL/min/kg
AUC(0-inf) [22]: 1.3 µM·h
IC50 [23]: > 10000 nM
Occ90 (Mus musculus [24]): 0.15 nmol/g
IC50 (Histamine H1 receptor): > 10000 nM
Ratio [25]: 0.05
Drug uptake (Brain [26]): 2.3 nmol/g
Ratio (LLC-PK1 [27]): 0.7
Ratio (LLC-PK1 [28]): 2.5
Ki (Histamine H3 receptor [29]): 2.3 nM
AUC(0-inf) [30]: 1.66 µM·h
concentration at 2 h [31]: 12 nM
bioavailability [32]: 46%
Cmax [33]: 280 nM
IC50 (Histamine H3 receptor [34]): 0.33 nM
Ki (Histamine H3 receptor [35]): 3.9 nM
Ki (Histamine H3 receptor [36]): 3.6 nM
Cmax [37]: 3200 nM
